Screens as filed in PubChem BioAssay.
Compounds with a hit are over-represented: about 3.1% of the library has one in this group of screens.
PAX8 reporter = lowers PAX8-driven luciferase in RMG-I cells. RMG-I TPO-luciferase reporter, SteadyGlo, 24 h. inhibition, % at 12.6 µM. 360,000 compounds, 1.2% hits. AID 652154;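 active means mean replicate inhibition at least 60% with every replicate also reaching 60%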;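 further: luciferase light reporting Pax8 driven TPO promoter activity; plate controls were median of neutral control wells for no effect and mitoxantrone controls for full effect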
FN deposit inh = fibronectin deposition inhibition | AH1F fibroblasts, Alexa488-fibronectin deposition fluorescence, overnight | inhibition, % at 12.6 µM | 350,000 compounds, 0.086% hits | AID 743247;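 active means mean inhibition across replicates of 30% or more, regardless of how many single replicates reach that level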;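 further: positive control wells lacked labelled fibronectin entirely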
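material = AH1F fibroblast monolayer depositing Alexa488-labelled fibronectin into matrix | amount = 10000 AH1F cells/well | buffer or medium = DMEM plus 2% serum, read in PBS | incubation = 1 h cell adhesion before compound, then overnight fibronectin incubation | detection = fluorescence at 485 nm excitation, 525 nm emission | evaluation = percent inhibition as loss of matrix-bound fibronectin fluorescence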
FGF22 binding = binders of recombinant human FGF22 by thermal shift; Q9HCT0; SYPRO orange fluorescence; percent of sucrose octasulfate shift, DMSO zero; activity (Tm shift, normalised), % at 9.99 µM; 340,000 compounds, 1.5% hits; AID 651658;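 active means mean Tm shift, scaled 0 neutral to 100 positive control, at about 1.3% or above, every replicate too, limit read from the data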
Target sequence (Q9HCT0 whole entry, looked up): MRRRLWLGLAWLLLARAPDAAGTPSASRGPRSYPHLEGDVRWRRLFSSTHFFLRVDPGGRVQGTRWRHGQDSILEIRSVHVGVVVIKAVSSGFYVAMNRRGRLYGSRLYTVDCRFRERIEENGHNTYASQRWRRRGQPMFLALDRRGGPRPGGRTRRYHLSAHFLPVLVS
EWS-Fli inh = EWS/Fli transcriptional activity inhibition | inhibition, % at 12.6 µM | A673 NR0B1-luciferase reporter, viability-normalised | 350,000 compounds, 0.67% hits | AID 651661;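 active means mean inhibition of at least 50% after viability correction, with every replicate also passing that limit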;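 further: firefly luciferase signal divided by Alamar Blue viability fluorescence both relative to DMSO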
Env fusion inh = HIV envelope-mediated fusion inhibition; HeLa-JRFL Env/CEM21 cell fusion, luciferase; inhibition, % at 12.3 µM; 360,000 compounds, 1.1% hits; AID 651610;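 active means mean replicate inhibition score of at least 50 and every replicate individually at or above 50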;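 further: 0% = plate neutral controls and 100% = maraviroc near 300 nM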
PGC1a acetyl inh = PGC1a acetylation modulation, inhibitor mode. U2OS PGC1a acetylation, AlphaScreen anti-acetyl-lysine; with virally co-expressed GCN5 acetyltransferase. inhibition, % at 15.6 µM. 350,000 compounds, 0.17% hits. AID 651687;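 active means every replicate shows inhibition of at least 40%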;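 further: 0% = neutral control wells and 100% = positive control wells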
The depositor's hits bear a star; ? = inconclusive; / = no result given; ! = not confirmed by another sample; [ ] = another dose, or the depositor's remark.

SMILES	PAX8 reporter	FN deposit inh	FGF22 binding	EWS-Fli inh	Env fusion inh	PGC1a acetyl inh
C[C@H]1CN([C@@H](C)CO)S(=O)(=O)c2ccc(/C=C/c3ccccc3)cc2O[C@@H]1CN(C)C(=O)c1ccc2c(c1)OCO2	/	/	1.9*	-6	9[16.7 µM]	-9
C[C@H](O)C#Cc1cnc2c(c1)C(=O)N([C@H](C)CO)C[C@@H](C)[C@H](CN(C)Cc1ccccn1)O2	/	/	0	-3	0[16.7 µM]	-4
O=C1[C@H]2[C@@H](c3ccc(F)cc3)N3C(=O)N(c4cccc(Br)c4)C(=O)[C@@]3(Cc3ccccc3)[C@H]2C(=O)N1C1CCCCC1	20	0	0	18	107*	-16
C[C@H](CO)N1C[C@H](C)[C@@H](CN(C)C(=O)Nc2ccc3c(c2)OCO3)Oc2c(NS(C)(=O)=O)cccc2C1=O	/	/	0	-8	-1[16.7 µM]	-3
C[C@H]1CCCCO[C@@H](CN(C)C(=O)Nc2ccc(F)cc2)[C@@H](C)CN([C@@H](C)CO)C(=O)c2cc(NC(=O)Nc3ccc(C(F)(F)F)cc3)ccc2O1	33	/	0	1	13[16.7 µM]	5
COc1ccc(CNC(=O)N(C)C[C@H]2OCc3ccccc3-c3c(n(C)c4ccccc34)C(=O)N([C@H](C)CO)C[C@@H]2C)cc1	-12	-19	0	11	68*[16.7 µM]	-9
O=C(C[C@@H]1CC[C@H](NC(=O)c2cccnc2)[C@H](CO)O1)NCCN1CCCCC1	-10	6	0	8	2[16.7 µM]	-3
C[C@H]1CN([C@@H](C)CO)C(=O)c2cccc(NC(=O)Nc3ccccc3)c2O[C@H]1CN(C)C(=O)Nc1ccc(C(F)(F)F)cc1	/	/	0	-12	8[16.7 µM]	-4
COCC(C)n1c(SCc2nc(N)nc(Nc3ccccc3C)n2)nc2ccccc2c1=O (stereo unspecified)	/	33*	/	/	-48	11
Nc1nc(Nc2cccc3ccccc23)nc(C2CCCC2=O)n1 (stereo unspecified)	-7	-2	/	/	-132	/
COCCN(C(=O)CCl)C(C(=O)NC1CCCCC1)c1ccccc1C (stereo unspecified)	30	-3	0	/	60*	6
O=C(CN1CCOCC1)NCC[C@@H]1CC[C@H](NC(=O)Nc2ccccc2)[C@H](CO)O1	3	-7	0	6	11[16.7 µM]	8
CN1C(=O)c2cc(NC(=O)NCc3ccccc3)ccc2OC[C@H]2O[C@H](CC(=O)O)CC[C@H]21	3	7	0	0	-7[16.7 µM]	-2
COc1ccc(C2=NOC(C(=O)NO)C2)cc1OC1CCCC1 (stereo unspecified)	-42	/	0	6	-9[16.7 µM]	/
NS(=O)(=O)c1ccc(CCNC(=O)c2cc(-c3ccco3)nc3ccccc23)cc1	-12	2	6.2*	3	/	/
COc1cc(/C(C)=N/NC(=O)c2ccc(CSc3nncn3C)cc2)cc(OC)c1OC	-16	1	43*	14	-10	-5
Cc1ccccc1OS(=O)(=O)c1cn(C)c(=O)n(C)c1=O	0	/	43*	-2	-9	/
Cc1cc(/C=N/NC(=O)c2c(Br)cnn2C)c(C)n1-c1cccc(Br)c1	77*	2	0	-5	/	/
COc1ccc(CNC(=S)NCc2ccc(OC(C)C)cc2)cc1	6	2	43*	7	-3	9
CC(C)CNc1nc(N)c([N+](=O)[O-])c(N2CCCCCC2)n1	0	1	-1	6	24	-22
COC(=O)c1ccccc1NC(=O)CSc1nc(-c2ccco2)cc(C(F)(F)F)n1	/	/	0	51*	/	3
CC(=O)N1[C@H](CO)[C@H](c2ccc(C3=CCCC3)cc2)[C@@H]1CNC(=O)CC1CC1	/	-5	/	3	/	/
C[C@@H]1CCCCO[C@H](CN(C)Cc2ccc(C(F)(F)F)cc2)[C@H](C)CN([C@H](C)CO)C(=O)c2cc(NC(=O)Nc3ccc(C(F)(F)F)cc3)ccc2O1	-9	-6	0	-13	11[16.7 µM]	8
Cc1ccc(-c2ccc([C@H]3[C@@H](CO)N4CCCCN(S(=O)(=O)c5cccc(C)c5)C[C@H]34)cc2)cc1	73*	/	0	1	/	-16
CC(/C=C1\SC(=O)N(CC(=O)Nc2cccc(O)c2)C1=O)=C\c1ccccc1	/	-12	/	/	-17	1
SMILES	PAX8 reporter	FN deposit inh	FGF22 binding	EWS-Fli inh	Env fusion inh	PGC1a acetyl inh
COc1cccc(NC(=O)COC(=O)c2c(C)noc2C)c1	-1	-1	1	-1	/	2
Cc1cc(C)c(C(=O)Nc2cccc(F)c2)c(Cl)n1	1	3	43*	2	8	/
CN(C)CCn1c(=O)n(-c2cccc(Cl)c2)c(=O)c2c3c(sc21)CCCCC3	19	-1	0	-1	130*	-22
COc1ccc(CN(C(=O)CSc2nnc(-c3c[nH]c4ccccc34)o2)c2ccc(F)cc2)cc1OC	81*	5	/	/	-2	-12
CC1=CC(C)C2(CO)COC(c3ccc(O)cc3)C1C2C (stereo unspecified)	0	-4	43*	0	8	-9
O=C(NC(=S)Nc1ccc(CN2CCOCC2)cc1)c1ccc(-c2cccc(Cl)c2)o1	0	-18	0	28	15	-17
Cc1ccccc1C(=O)NCC(=O)O	1	-9	43*	3	-24	9
CCN(C(=O)CSc1nnc(-c2ccc(F)cc2)n1C)C1CCS(=O)(=O)C1 (stereo unspecified)	3	9	43*	2	6	2
Cc1ccc(NC(=O)CCNS(=O)(=O)c2cc(Br)cnc2N)cc1Cl	26	9	/	/	32	-3
CCS(=O)(=O)Nc1ccc2c(c1)C(=O)N(C)[C@@H]1CC[C@@H](CC(=O)OC)O[C@H]1CO2	-5	-8	0	7	/	-4
CN(CCC#N)c1ccc(/C=C(\C#N)c2ccccn2)cc1	-65	1	0	39	?	7
CC1CCc2sc(C(=O)Nc3nnc(SCc4ccc(F)cc4)s3)cc2C1 (stereo unspecified)	/	/	/	/	/	94*
CC=Cc1ccc2n(c1=O)C[C@@H]1[C@@H](CO)[C@H](C(=O)NCCC)N(C(=O)c3cccnc3)[C@H]21 (mixture of isomers)	/	/	/	1	/	5
